Results from ChEMBL document CHEMBL1121930, “Design of more potent antagonists of the antidiuretic responses to arginine-vasopressin” (J Med Chem, 1982).
Where “and” joins values, the source holds several entries; their conditions need not be identical. Equal entries are not always repeated. *1 amine or outer side, *2 acyl side, *3 side chain or, on linkers, in order; H or OH if unused. Where a SMILES comes first, the peptide text is derived from it. Bridges are numbered along the chain shown (N, C = ends). [ ]: non-standard residue; d: D form. The star is where a group is joined. X1 = O=C(CC1(S[*:2])CCCCC1)[*:1]; Propyl = CCC*; iPr = CC(C)*

What was measured:
Rattus norvegicus [1] = test: Antivasopressor effective dose is defined as the dose that reduces the response seen with 2 units of agonist to equal the response seen with 1 unit of agonist administered before antagonist.; assay type: functional
Method in brief: (§1)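 Intravenous vasopressor assay in phenoxybenzamine-treated rats under urethane anesthesia, agonist USP posterior pituitary reference standard. Effective dose (nmol/kg) cuts the response to 2x units of agonist to that of 1x units given before the antagonist. pA2 = −log(effective dose / 67 mL/kg).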

Rattus norvegicus [2] = test: Effective dose is defined as the dose that reduces the response seen with 2 units of agonist to equal the response seen with 1 unit of agonist administered before antagonist.; assay type: functional
Rattus norvegicus [3] = test: In vivo pA2 value represent the negative logarithm of the effective dose divided by the estimated volume of distribution (67 mL/kg).; assay type: functional, organism-based
Rattus norvegicus [4] = test: Antivasopressor effective dose is expressed as the dose that reduces the response seen with 2 units of agonist to equal the response seen with 1 unit of agonist administered before antagonist.; assay type: functional; method in brief: as §1
Rattus norvegicus [5] = test: In vivo pA2 value represent the negative logarithm of the antidiuretic effective dose divided by the estimated volume of distribution (67 mL/kg).; assay type: functional, organism-based; details: Urine, read-out: pA2 (converted)
Method in brief: (§2)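 Rats under ethanol anesthesia, agonist USP posterior pituitary reference standard. Agonist injected 20 and 50 min after the antagonist. Responses at 20 min were used, or at 50 min for analogues that inhibited more then. Each antagonist was given at two doses, one above and one below the effective dose (nmol/kg). pA2 = −log(effective dose / 67 mL/kg).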

Rattus norvegicus [6] = test: Antidiuretic effective dose is expressed as the dose that reduces the response seen with 2 units of agonist to equal the response seen with 1 unit of agonist administered before antagonist.; assay type: functional, Urine; method in brief: as §2
Rattus norvegicus [7] = test: In vivo pA2 value represent the negative logarithm of the anti-vasopressor effective dose divided by the estimated volume of distribution (67 mL/kg).; assay type: functional, organism-based; details: read-out: pA2 (converted); method in brief: as §1
Rattus norvegicus [8] = test: Effective dose is defined as the dose that reduces the response seen with 2 units of agonist to equal the response seen with 1 unit of agonist administered before antagonist; agonist; assay type: functional, organism-based; details: filed as agonist

SMILES | Effective dose (Rattus norvegicus [1]) | Effective dose (Rattus norvegicus [2]) | further results
CC(C)[C@@H]1NC(=O)[C@H](Cc2ccccc2)NC(=O)[C@H](Cc2ccc(O)cc2)NC(=O)CC2(CCCCC2)SSC[C@@H](C(=O)N2CCC[C@H]2C(=O)N[C@@H](CCCN=C(N)N)C(=O)NCC(N)=O)NC(=O)[C@H](CC(N)=O)NC1=O (stereo in doubt) [listing 1 of 2 here] | 0.76 nM/kg |  | 
CCOc1ccc(C[C@@H]2NC(=O)CC3(CCCCC3)SSC[C@@H](C(=O)N3CCC[C@H]3C(=O)N[C@@H](CCCN=C(N)N)C(=O)NCC(N)=O)NC(=O)[C@H](CC(N)=O)NC(=O)[C@H](C(C)C)NC(=O)[C@H](Cc3ccccc3)NC2=O)cc1 (Y(Et)FVNCPRG-NH2; linker N-5 via X1) | 0.45 nM/kg | 1.1 nM/kg | pA2 (Rattus norvegicus [3]): 7.81 and 8.22
COc1ccc(C[C@@H]2NC(=O)CC3(CCCCC3)SSC[C@@H](C(=O)N3CCC[C@H]3C(=O)N[C@H](CCCN=C(N)N)C(=O)NCC(N)=O)NC(=O)[C@H](CC(N)=O)NC(=O)[C@H](C(C)C)NC(=O)[C@H](Cc3ccccc3)NC2=O)cc1 (Y(Me)FVNCP[dR]G-NH2; linker N-5 via X1) |  |  | Effective dose (Rattus norvegicus [4]): 0.54 nM/kg; Kb (Rattus norvegicus [5]): 0.0646 µM; Effective dose (Rattus norvegicus [6]): 4.9 nM/kg; Kb (Rattus norvegicus [7]): 0.00794 µM
CC(C)Oc1ccc(C[C@@H]2NC(=O)CC3(CCCCC3)SSC[C@@H](C(=O)N3CCC[C@H]3C(=O)N[C@H](CCCN=C(N)N)C(=O)NCC(N)=O)NC(=O)[C@H](CC(N)=O)NC(=O)[C@H](C(C)C)NC(=O)[C@H](Cc3ccccc3)NC2=O)cc1 (Y(iPr)FVNCP[dR]G-NH2; linker N-5 via X1) | 0.46 nM/kg | 2.2 nM/kg | 
CC(C)[C@@H]1NC(=O)[C@H](Cc2ccccc2)NC(=O)[C@H](Cc2ccc(O)cc2)NC(=O)CC2(CCCCC2)SSC[C@@H](C(=O)N2CCC[C@H]2C(=O)N[C@H](CCCN=C(N)N)C(=O)NCC(N)=O)NC(=O)[C@H](CC(N)=O)NC1=O | 1.5 nM/kg |  | 
CC(C)[C@@H]1NC(=O)[C@H](Cc2ccccc2)NC(=O)[C@H](Cc2ccc(O)cc2)NC(=O)CC2(CCCCC2)SSC[C@@H](C(=O)N2CCC[C@H]2C(=O)N[C@@H](CCCN=C(N)N)C(=O)NCC(N)=O)NC(=O)[C@H](CC(N)=O)NC1=O (stereo in doubt) [listing 2 of 2 here] |  |  | Effective dose (Rattus norvegicus [8]): Agonist
CCOc1ccc(C[C@@H]2NC(=O)CC3(CCCCC3)SSC[C@@H](C(=O)N3CCC[C@H]3C(=O)N[C@H](CCCN=C(N)N)C(=O)NCC(N)=O)NC(=O)[C@H](CC(N)=O)NC(=O)[C@H](C(C)C)NC(=O)[C@H](Cc3ccccc3)NC2=O)cc1 (Y(Et)FVNCP[dR]G-NH2; linker N-5 via X1) | 0.88 nM/kg | 1.8 nM/kg | 
CC(C)Oc1ccc(C[C@@H]2NC(=O)CC3(CCCCC3)SSC[C@@H](C(=O)N3CCC[C@H]3C(=O)N[C@@H](CCCN=C(N)N)C(=O)NCC(N)=O)NC(=O)[C@H](CC(N)=O)NC(=O)[C@H](C(C)C)NC(=O)[C@H](Cc3ccccc3)NC2=O)cc1 (Y(iPr)FVNCPRG-NH2; linker N-5 via X1) | 0.28 nM/kg | 1.6 nM/kg | 
CC(C)[C@@H]1NC(=O)[C@H](Cc2ccccc2)NC(=O)[C@@H](Cc2ccc(O)cc2)NC(=O)CC2(CCCCC2)SSC[C@@H](C(=O)N2CCC[C@H]2C(=O)N[C@@H](CCCN=C(N)N)C(=O)NCC(N)=O)NC(=O)[C@H](CC(N)=O)NC1=O | 0.29 nM/kg | 2.2 nM/kg | 
CC(C)[C@@H]1NC(=O)[C@H](Cc2ccccc2)NC(=O)[C@H](Cc2ccc(O)cc2)NC(=O)CC2(CCCCC2)SSC[C@@H](C(=O)N2CCC[C@H]2C(=O)N[C@@H](CCCN=C(N)N)C(=O)NCC(N)=O)NC(=O)[C@H](CC(N)=O)NC1=O (stereo in doubt; 9) | 0.6 nM/kg | 6.3 nM/kg | 
COc1ccc(C[C@@H]2NC(=O)CC3(CCCCC3)SSC[C@@H](C(=O)N3CCC[C@H]3C(=O)N[C@@H](CCCN=C(N)N)C(=O)NCC(N)=O)NC(=O)[C@H](CC(N)=O)NC(=O)[C@H](C(C)C)NC(=O)[C@H](Cc3ccccc3)NC2=O)cc1 (Y(Me)FVNCPRG-NH2; linker N-5 via X1) | 0.23 nM/kg | 1.2 nM/kg | 
CCCOc1ccc(C[C@@H]2NC(=O)CC3(CCCCC3)SSC[C@@H](C(=O)N3CCC[C@H]3C(=O)N[C@@H](CCCN=C(N)N)C(=O)NCC(N)=O)NC(=O)[C@H](CC(N)=O)NC(=O)[C@H](C(C)C)NC(=O)[C@H](Cc3ccccc3)NC2=O)cc1 (Y(Propyl)FVNCPRG-NH2; linker N-5 via X1) | 0.51 nM/kg | 1.7 nM/kg | 
